Active and inactive are the calls of the source.
Tests used:
Mus musculus [1] = species on record: Mus musculus; assay: Decrease in glucose level in wild type mouse fed on high fat diet after 4 weeks by glucose tolerance test relative to control; format: functional, organism-based
Summary of the method: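 Wild-type C57BL/6J mice on 60% fat diet from 4 weeks of age, gavaged with 40 mg kg⁻¹ d⁻¹ or vehicle for 4 weeks starting at 20 weeks of age. Glucose tolerance tested with 1.5 g kg⁻¹ intraperitoneal glucose after an overnight fast.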

[2] = Reduction of Mcp1 expression mouse aP2+/+ macrophage cells relative to control; format: functional, cell-based
Summary of the method: (§1)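 Mouse aP2⁺/⁺ and aP2-reconstituted aP2⁻/⁻ macrophage lines were grown in RPMI with FBS or 5% LPDS, with inhibitor in DMSO or vehicle. Mcp-1, Il1β, Il6 and Tnf mRNA were measured by SYBR Green qRT-PCR (annealing at 58 °C, 50 cycles), normalized to 18s rRNA and then to untreated cells. Mean ± s.e.m.; at least triplicate.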

Mus musculus [3] = assay: Decrease in Cd68 expression in ob/ob mouse adipose tissue at 40 mg/kg/day, po; format: functional, organism-based
Mus musculus [4] = assay: Effect on insulin level in 5-week old apoE-/- C57BL/6J mouse fed on western diet and administered with 15 mg/kg/day, po drug at 12 week in 12-18 week late intervention study; format: functional
Summary of the method: (§2)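 Male Apoe−/− mice on western diet (21% fat, 0.21% cholesterol) from 4–5 weeks of age. Oral gavage for 6 weeks from age 5 or 12 weeks; vehicle 10% 1-methyl-2-pyrrolidone, 5% cremophor EL with ethanol in water. Blood taken after 6 h fast before and after treatment. Glucose by meter; insulin by ELISA; lipids and glycerol colorimetric.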

Mus musculus [5] = assay: Decrease in F4/80 (Emr1) expression in ob/ob mouse adipose tissue at 40 mg/kg/day, po; format: functional, organism-based
[6] = Reduction of TNF expression mouse aP2-/-R macrophage cells (re-expression of aP2) relative to control; format: functional, cell-based; summary of the method: as §1
Macrophage = assay: Reduction in total cholesterol ester content in mouse aP2+/+ macrophage cells at 25 uM relative to control; format: functional, cell-based
THP-1 [7] = assay: Reduction of IL6 expression in human THP1 cells expressing aP2 relative to control; format: functional, cell-based
Mus musculus [8] = assay: Increase in glucose uptake in epididymal fat in ob/ob mouse at 40 mg/kg/day, po after 4 weeks by hyperinsulinemic-euglycaemic clamp studies relative to control; format: functional, organism-based
Summary of the method: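 Ob/ob mice after 4 weeks of treatment, jugular catheterized 4 days earlier. Clamp with insulin at 12.5 mU kg⁻¹ min⁻¹, variable 25% glucose to hold basal glucose, and ³H-glucose at 0.1 μCi min⁻¹ with 2-¹⁴C-DG. Tissue uptake computed from the fitted plasma 2-¹⁴C-DG curve and tissue 2-¹⁴C-DG-6-phosphate content. n = 7 and 9.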

THP-1 [9] = assay: Reduction of Mcp1 expression in human THP1 cells expressing aP2 relative to control; format: functional, cell-based
Mus musculus [10] = assay: Effect on adiponectin level in 5-week old apoE-/- C57BL/6J mouse fed on western diet and administered with 15 mg/kg/day, po drug at 12 week in 12-18 week late intervention study; format: functional; summary of the method: as §2
Mus musculus [11] = assay: Increase in insulin-stimulated AKT serine 473 phosphorylation in ob/ob mouse liver at 40 mg/kg/day, po relative to control; format: functional, organism-based
Summary of the method: (§3)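 Male ob/ob mice got 40 mg kg⁻¹ d⁻¹ by oral gavage or vehicle. After a 6 h fast under tribromoethanol anaesthesia, portal-vein insulin (2 IU kg⁻¹) or PBS was given. Liver was removed 3 min later, lysed and western-blotted for IRβ pTyr1162/1163 and AKT pSer473 against total IRβ and AKT, then quantified.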

THP-1 [12] = assay: Reduction of IL1-beta expression in human THP1 cells expressing aP2 relative to control; format: functional, cell-based
Mus musculus [13] = assay: Effect on glycerol level in ob/ob mouse at 40 mg/kg/day, po after 6 weeks relative to control; format: functional
Summary of the method: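 Male ob/ob mice given oral gavage daily for 6 weeks from 8 weeks old, n = 6 per group. Blood taken after 6 h fast before and after treatment; fed glucose taken at week 2. Glucose by meter on 3 μl whole blood, insulin by ultrasensitive ELISA, cholesterol, FFA and glycerol by colorimetric microplate assays.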

Mus musculus [14] = species on record: Mus musculus; assay: Decrease in fatty acid uptake in wild type mouse aP2+/+ mal1+/+ preadipocytes after 24 hrs; format: functional
Summary of the method: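 Immortalized mouse pre-adipocytes differentiated with dexamethasone, IBMX, rosiglitazone and insulin, then insulin alone. Cells incubated 24 h in DMEM with 2% FBS plus inhibitor, then moved to DMEM with 2% BSA and given ³H-stearate at 37 °C for 30 min. Lysate counted by scintillation; values normalized to protein and expressed as % of untreated.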

Mus musculus [15] = assay: Effect on triglyceride level in 5-week old apoE-/- C57BL/6J mouse fed on western diet and 15 mg/kg/day, po drug simultaneously in 5-11 week early intervention study; format: functional; summary of the method: as §2
THP-1 [16] = assay: Reduction of TNF expression in human THP1 cells expressing aP2 relative to control; format: functional, cell-based
[17] = Reduction of Mcp1 expression mouse aP2-/-R macrophage cells (re-expression of aP2) relative to control; format: functional, cell-based; summary of the method: as §1
Mus musculus [18] = assay: Decrease in IL6 expression in ob/ob mouse adipose tissue at 40 mg/kg/day, po; format: functional, organism-based
[19] = target: Apolipoprotein A-I (Homo sapiens) (UniProt P02647); assay: Increase in APOA1-mediated cholesterol in human THP1 cells at 25 uM relative to control; format: cell-based; details: THP-1
Summary of the method: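 Macrophages loaded 24 h in RPMI with 5% LPDS, 1 μCi ml⁻¹ ³H-cholesterol and 50 μg ml⁻¹ acLDL, ± 25 μM inhibitor. Equilibrated 24 h in 0.2% fatty-acid-free BSA ± inhibitor, then 4 h ± APOA1 20 μg ml⁻¹. Efflux = medium ³H as % of total, per mg protein; mouse lines normalized to untreated aP2+/+.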

Mus musculus [20] = assay: Effect on glycerol level in 5-week old apoE-/- C57BL/6J mouse fed on western diet and administered with 15 mg/kg/day, po drug at 12 week in 12-18 week late intervention study; format: functional; summary of the method: as §2
THP-1 [21] = assay: Increase in ABCA1 mRNA level in human THP1 cells at 25 uM relative to control; format: functional, cell-based
Mus musculus [22] = assay: Decrease in Acaca expression in liver of ob/ob mouse at 40 mg/kg/day, po; format: functional, organism-based
Summary of the method: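 Liver from male ob/ob mice gavaged daily for 6 weeks from 8 weeks of age, n = 6 per group. mRNA measured by SYBR Green real-time PCR: 95 °C 4 min, then 50 cycles of 95 °C 15 s, 58 °C 30 s, 72 °C 30 s. Normalized to 18s rRNA.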

Mus musculus [23] = assay: Decrease in IL1-beta expression in ob/ob mouse adipose tissue at 40 mg/kg/day, po; format: functional, organism-based
Mus musculus [24] = assay: Effect on insulin level in 5-week old apoE-/- C57BL/6J mouse fed on western diet and 15 mg/kg/day, po drug simultaneously in 5-11 week early intervention study; format: functional; summary of the method: as §2
Mus musculus [25] = assay: Increase in insulin-stimulated IRbeta tyrosine 1162/1163 phosphorylation in ob/ob mouse liver at 40 mg/kg/day, po relative to control; format: functional, organism-based; summary of the method: as §3
Mus musculus [26] = assay: Effect on glycerol level in 5-week old apoE-/- C57BL/6J mouse fed on western diet and 15 mg/kg/day, po drug simultaneously in 5-11 week early intervention study; format: functional; summary of the method: as §2
[27] = Reduction of TNF expression in mouse aP2+/+ macrophage cells relative to control; format: functional, cell-based; summary of the method: as §1

Measured: Activity

Chain of Apolipoprotein A-I (Homo sapiens) (P02647 whole entry): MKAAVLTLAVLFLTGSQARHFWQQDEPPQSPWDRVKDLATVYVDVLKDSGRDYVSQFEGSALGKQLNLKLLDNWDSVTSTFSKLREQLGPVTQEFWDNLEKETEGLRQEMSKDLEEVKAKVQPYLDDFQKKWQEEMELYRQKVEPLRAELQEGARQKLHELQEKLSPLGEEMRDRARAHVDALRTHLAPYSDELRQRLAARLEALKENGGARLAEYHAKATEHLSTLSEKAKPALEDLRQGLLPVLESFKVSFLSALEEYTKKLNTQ

CCc1c(-c2ccccc2)c(-c2ccccc2)nn1-c1ccccc1-c1cccc(OCC(=O)O)c1
active: Mus musculus [1] | [2] | Mus musculus [3] | Mus musculus [5] | [6] | Macrophage | THP-1 [7] | Mus musculus [8] | THP-1 [9] | Mus musculus [11] | THP-1 [12] | Mus musculus [14] Dose-dependent effect | THP-1 [16] | [17] | Mus musculus [18] | [19] | THP-1 [21] | Mus musculus [22] | Mus musculus [23] | Mus musculus [25] | [27]
0.56 mM: Mus musculus [13]
5.78 µg/mL: Mus musculus [10]
2.31 mM: Mus musculus [26]
213.6 mg/dL: Mus musculus [15]
2.19 ng/mL: Mus musculus [4]
0.5 ng/mL: Mus musculus [24]
3.55 mM: Mus musculus [20]
